Experimental data reported in ChEMBL document CHEMBL1165950, “Design and synthesis of new potent anticancer pyrazoles with high FLT3 kinase inhibitory selectivity” (Bioorg Med Chem, 2010).

How the values were obtained:
Format in all cases: functional
TK-10 = experiment: Cytotoxicity against human TK10 cells assessed as cell growth at 10 uM; conditions: read-out: Activity
Summary of the method: (§1)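 NCI-60 screen: cells grown in RPMI 1640 with 5% FBS and 2 mM L-glutamine, plated at 5000–40,000 cells/well according to doubling time, and preincubated 24 h at 37 °C, 5% CO2. The single 10 µM dose (DMSO stock) was added, then incubated 48 h. Cells were TCA-fixed and stained with 0.4% SRB, read at 515 nm, and growth % calculated against time-zero and control plates.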

PC-3 = experiment: Cytotoxicity against human PC3 cells assessed as cell growth at 10 uM; conditions: read-out: Activity; summary of the method: as §1
[1] = Cytotoxicity against human […] cells assessed as cell growth at 0.001 uM after 48 hrs by sulforhodamine B assay; conditions: read-out: Activity
SF-295 [2] = experiment: Cytotoxicity against human SF295 cells assessed as cell growth at 1 uM after 48 hrs by sulforhodamine B assay; conditions: SF-295, 48 h, read-out: Activity
HCC 2998 = experiment: Cytotoxicity against human HCC2998 cells assessed as cell growth at 0.01 uM after 48 hrs by sulforhodamine B assay; conditions: HCC 2998, 48 h, read-out: Activity
SNB-75 = experiment: Cytotoxicity against human SNB75 cells assessed as cell growth at 0.01 uM after 48 hrs by sulforhodamine B assay; conditions: SNB-75, 48 h, read-out: Activity
RXF 393 = experiment: Cytotoxicity against human RXF393 cells assessed as cell growth at 0.01 uM after 48 hrs by sulforhodamine B assay; conditions: RXF 393, 48 h, read-out: Activity
UO-31 = experiment: Cytotoxicity against human UO31 cells assessed as cell growth at 0.01 uM after 48 hrs by sulforhodamine B assay; conditions: UO-31, 48 h, read-out: Activity
SF-268 [3] = experiment: Cytotoxicity against human SF268 cells assessed as cell growth at 0.001 uM after 48 hrs by sulforhodamine B assay; conditions: SF-268, 48 h, read-out: Activity
U-251 = experiment: Cytotoxicity against human U251 cells assessed as cell growth at 0.001 uM after 48 hrs by sulforhodamine B assay; conditions: U-251, 48 h, read-out: Activity
SK-MEL-5 = experiment: Cytotoxicity against human SK-MEL-5 cells assessed as cell growth at 0.001 uM after 48 hrs by sulforhodamine B assay; conditions: SK-MEL-5, 48 h, read-out: Activity
NCI-H460 = experiment: Growth inhibition of human NCI-H460 cells after 48 hrs by sulforhodamine B assay; conditions: NCI-H460, 48 h; for CC50: read-out: LC50 (the source's name)
Summary of the method: (§2)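 NCI 60-cell screen, five-dose mode. Cells grown in RPMI 1640 with 5% FBS and 2 mM L-glutamine and plated at 5000-40,000 cells/well according to doubling time. After 24 h preincubation, a Tz plate was TCA-fixed. Five concentrations (10-fold or 1/2 log dilutions) were applied for 48 h at 37 °C. SRB staining read at 515 nm. IC50 taken from [(Ti-Tz)/(C-Tz)]×100 = 50.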

SF-295 [4] = experiment: Growth inhibition of human SF295 cells after 48 hrs by sulforhodamine B assay; conditions: SF-295, 48 h; for CC50: read-out: LC50 (the source's name); summary of the method: as §2
SK-MEL-2 [5] = experiment: Growth inhibition of human SK-MEL-2 cells after 48 hrs by sulforhodamine B assay; conditions: SK-MEL-2, 48 h; for CC50: read-out: LC50 (the source's name); summary of the method: as §2
UACC-62 = experiment: Growth inhibition of human UACC62 cells after 48 hrs by sulforhodamine B assay; conditions: UACC-62, 48 h; for CC50: read-out: LC50 (the source's name); summary of the method: as §2
BT-549 = experiment: Cytotoxicity against human BT549 cells assessed as cell growth at 0.01 uM after 48 hrs by sulforhodamine B assay; conditions: BT-549, 48 h, read-out: Activity
Summary of the method: (§3)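 NCI-60 five-dose screen. Cells were grown in RPMI 1640 with 5% FBS and 2 mM L-glutamine, plated at 5000–40,000 cells/well and preincubated for 24 h. Time-zero plates were TCA-fixed. DMSO-solubilized drug was added at five concentrations (10-fold or ½-log serial dilutions) for 48 h at 37 °C, 5% CO2. Cells were TCA-fixed, stained with 0.4% SRB and read at 515 nm. Percent growth used time-zero, control and test absorbances.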

NCI-H23 = experiment: Cytotoxicity against human NCI-H23 cells assessed as cell growth at 100 nM after 48 hrs by sulforhodamine B assay; conditions: NCI-H23, 48 h, read-out: Activity
NCI/ADR-RES = experiment: Cytotoxicity against human NCI/ADR-RES cells assessed as cell growth at 1 uM after 48 hrs by sulforhodamine B assay; conditions: read-out: Activity
SK-OV-3 = experiment: Cytotoxicity against human SKOV3 cells assessed as cell growth at 1 uM after 48 hrs by sulforhodamine B assay; conditions: SK-OV-3, 48 h, read-out: Activity
ACHN [6] = experiment: Cytotoxicity against human ACHN cells assessed as cell growth at 1 uM after 48 hrs by sulforhodamine B assay; conditions: read-out: Activity; summary of the method: as §3
SN12C = experiment: Cytotoxicity against human SN12C cells assessed as cell growth at 1 uM after 48 hrs by sulforhodamine B assay; conditions: read-out: Activity
HCT-116 [7] = experiment: Cytotoxicity against human HCT116 cells assessed as cell growth at 10 uM; conditions: read-out: Activity
Summary of the method: (§4)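 Single-dose NCI-60 screen at 10 µM. Cells were grown in RPMI 1640 with 5% FBS and 2 mM L-glutamine, then treated for 48 h at 37 °C. Protein was measured by SRB staining with absorbance at 515 nm. Percentage growth was recorded, and inhibition percentage was calculated as 100 minus growth percentage.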

HCT-15 = experiment: Cytotoxicity against human HCT15 cells assessed as cell growth at 10 uM; conditions: read-out: Activity; summary of the method: as §4
COLO 205 = experiment: Cytotoxicity against human COLO205 cells assessed as cell growth at 10 uM after 48 hrs by sulforhodamine B assay; conditions: COLO 205, 48 h, read-out: Activity
HCT-116 [8] = experiment: Cytotoxicity against human HCT116 cells assessed as cell growth at 10 uM after 48 hrs by sulforhodamine B assay; conditions: HCT-116, 48 h, read-out: Activity
SF-268 [9] = experiment: Cytotoxicity against human SF268 cells assessed as cell growth at 10 uM after 48 hrs by sulforhodamine B assay; conditions: SF-268, 48 h, read-out: Activity
SNB-19 = experiment: Cytotoxicity against human SNB19 cells assessed as cell growth at 10 uM after 48 hrs by sulforhodamine B assay; conditions: SNB-19, 48 h, read-out: Activity
SK-MEL-2 [10] = experiment: Cytotoxicity against human SK-MEL-2 cells assessed as cell growth at 10 uM after 48 hrs by sulforhodamine B assay; conditions: SK-MEL-2, 48 h, read-out: Activity
UACC-257 = experiment: Cytotoxicity against human UACC257 cells assessed as cell growth at 10 uM after 48 hrs by sulforhodamine B assay; conditions: UACC-257, 48 h, read-out: Activity
ACHN [11] = experiment: Cytotoxicity against human ACHN cells assessed as cell growth at 10 uM after 48 hrs by sulforhodamine B assay; conditions: read-out: Activity; summary of the method: as §3

Q: With `COc1cc(C)cc(-c2c(-c3ccnc(-c4ccc(N(C)C)cc4)c3)cnn2CC#N)c1` as the molecule, how does the growth at 10 µM (TK-10) read?
A: 36.6%

Q: What about the growth at 10 µM (PC-3) of the same molecule?
A: 27.6%

Q: And the growth at 0.001 µM [1]?
A: 100%

Q: And the growth at 1 µM (SF-295 [2])?
A: -27%

Q: What about the growth at 0.01 µM (HCC 2998) of the same molecule?
A: 30%

Q: And the growth at 0.01 µM (SNB-75)?
A: 65%

Q: What about the growth at 0.01 µM (RXF 393) of the same molecule?
A: 84%

Q: And the growth at 0.01 µM (UO-31)?
A: 63%

Q: What about the growth at 0.001 µM (SF-268 [3]) of the same molecule?
A: 98%

Q: And the growth at 0.001 µM (U-251)?
A: 95%

Q: And the growth at 0.001 µM (SK-MEL-5)?
A: 95%

Q: What about the GI50 (NCI-H460) of the same molecule?
A: 57.7 nM

Q: What about the TGI (NCI-H460) of the same molecule?
A: 0.282 µM

Q: What about the CC50 (NCI-H460) of the same molecule?
A: 4.99 µM

Q: And the GI50 (SF-295 [4])?
A: 52.9 nM

Q: What about the TGI (SF-295 [4]) of the same molecule?
A: 315 nM

Q: What about the CC50 (SF-295 [4]) of the same molecule?
A: > 100 µM

Q: What about the GI50 (SK-MEL-2 [5]) of the same molecule?
A: 204 nM

Q: What about the TGI (SK-MEL-2 [5]) of the same molecule?
A: > 100 µM

Q: And the CC50 (SK-MEL-2 [5])?
A: > 100 µM

Q: What about the GI50 (UACC-62) of the same molecule?
A: 61.9 nM

Q: And the TGI (UACC-62)?
A: > 100 µM

Q: What about the CC50 (UACC-62) of the same molecule?
A: > 100 µM

Q: And the growth at 0.01 µM (BT-549)?
A: 44%

Q: What about the growth at 0.1 µM (NCI-H23) of the same molecule?
A: 28%

Q: What about the growth at 1 µM (NCI/ADR-RES) of the same molecule?
A: 7%

Q: What about the growth at 1 µM (SK-OV-3) of the same molecule?
A: 36%

Q: What about the growth at 1 µM (ACHN [6]) of the same molecule?
A: 19%

Q: And the growth at 1 µM (SN12C)?
A: 18%

Q: What about the growth at 10 µM (HCT-116 [7]) of the same molecule?
A: -32.4%

Q: What about the growth at 10 µM (HCT-15) of the same molecule?
A: 8.33%

Q: And the growth at 10 µM (COLO 205)?
A: 4%

Q: And the growth at 10 µM (HCT-116 [8])?
A: -27%

Q: What about the growth at 10 µM (SF-268 [9]) of the same molecule?
A: 20%

Q: What about the growth at 10 µM (SNB-19) of the same molecule?
A: 35%

Q: And the growth at 10 µM (SK-MEL-2 [10])?
A: 10%

Q: And the growth at 10 µM (UACC-257)?
A: 18%

Q: What about the growth at 10 µM (ACHN [11]) of the same molecule?
A: 16%

Q: With `COc1cc(C)cc(-c2nn(CC#N)cc2-c2ccc(-c3cccc(C(C)=O)c3)nc2)c1` as the molecule, how does the growth at 10 µM (TK-10) read?
A: 27.3%

Q: And the growth at 10 µM (PC-3)?
A: 31.5%

Q: What about the growth at 0.001 µM [1] of the same molecule?
A: 100%

Q: And the growth at 1 µM (SF-295 [2])?
A: 16%

Q: And the growth at 0.01 µM (HCC 2998)?
A: 87%

Q: What about the growth at 0.01 µM (SNB-75) of the same molecule?
A: 83%

Q: And the growth at 0.01 µM (RXF 393)?
A: 89%

Q: What about the growth at 0.01 µM (UO-31) of the same molecule?
A: 86%

Q: And the growth at 0.001 µM (SF-268 [3])?
A: 99%

Q: What about the growth at 0.001 µM (U-251) of the same molecule?
A: 98%

Q: And the growth at 0.001 µM (SK-MEL-5)?
A: 95%

Q: What about the GI50 (NCI-H460) of the same molecule?
A: 2040 nM

Q: What about the TGI (NCI-H460) of the same molecule?
A: 5.72 µM

Q: And the CC50 (NCI-H460)?
A: 26.6 µM

Q: What about the GI50 (SF-295 [4]) of the same molecule?
A: 2630 nM

Q: And the TGI (SF-295 [4])?
A: > 100000 nM

Q: What about the CC50 (SF-295 [4]) of the same molecule?
A: > 100 µM

Q: And the GI50 (SK-MEL-2 [5])?
A: 3730 nM

Q: And the TGI (SK-MEL-2 [5])?
A: 41.3 µM

Q: And the CC50 (SK-MEL-2 [5])?
A: > 100 µM

Q: And the GI50 (UACC-62)?
A: 4360 nM

Q: What about the TGI (UACC-62) of the same molecule?
A: > 100 µM

Q: And the CC50 (UACC-62)?
A: > 100 µM

Q: What about the growth at 0.01 µM (BT-549) of the same molecule?
A: 90%

Q: What about the growth at 0.1 µM (NCI-H23) of the same molecule?
A: 88%

Q: And the growth at 1 µM (NCI/ADR-RES)?
A: -16%

Q: And the growth at 1 µM (SK-OV-3)?
A: -4%

Q: And the growth at 1 µM (ACHN [6])?
A: 24%

Q: And the growth at 1 µM (SN12C)?
A: 39%

Q: And the growth at 10 µM (HCT-116 [7])?
A: 10.3%

Q: And the growth at 10 µM (HCT-15)?
A: 23.4%

Q: And the growth at 10 µM (COLO 205)?
A: -62%

Q: What about the growth at 10 µM (HCT-116 [8]) of the same molecule?
A: -53%

Q: What about the growth at 10 µM (SF-268 [9]) of the same molecule?
A: -2%

Q: And the growth at 10 µM (SNB-19)?
A: 19%

Q: What about the growth at 10 µM (SK-MEL-2 [10]) of the same molecule?
A: -14%

Q: What about the growth at 10 µM (UACC-257) of the same molecule?
A: 3%

Q: And the growth at 10 µM (ACHN [11])?
A: 4%
